The values below come from ChEMBL document CHEMBL1141660, “Synthesis and antimycobacterial evaluation of substituted pyrazinecarboxamides” (Eur J Med Chem, 2008).

Values after ≈ are worked out from the molar mass of the structure shown.

In test [1] the test system is Mycobacterium tuberculosis. The test is described as follows: Antimicrobial activity against Mycobacterium tuberculosis H37Rv ATCC 27294 at 6.25 ug/mL by microplate alamar blue assay. The class given is functional. (Alamar Blue is a resazurin reagent that responds to reducing activity.)
Test [2] deals with Chlorella vulgaris. In words: Antialagal activity against Chlorella vulgaris Beji assessed as reduction in chlorophyll content after 7 days. The class given is functional, organism-based. The settings on record: 168 h. The method in brief: (§1)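 Chlorella cultures with compound added from DMSO (final ≤0.25%), against controls carrying the same DMSO level. Chlorophyll content was read relative to the control. Results are given either as IC50 (concentration giving a 50% drop in chlorophyll) or as percent of control across the 0.83–100 concentration range, with S.D.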

Test [3] in a line: Inhibition of photosynthetic electron transport in Spinacia oleracea chloroplasts assessed as photoreduction of 2,6-dicholorophenol-indophenol measured by decrease in oxygen evolution rate. The class given is functional. The method in brief: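 Chloroplast suspension (chlorophyll 30 mg/L) in 0.02 mol/L phosphate buffer, pH 7.2, with 0.4 mol/L sucrose, 0.005 mol/L MgCl2 and 0.015 mol/L NaCl. Samples were lit by a halogen lamp (~100 W/m², 10 cm, 4-cm water filter) at 22 °C. Electron transport was followed as DCPIP photoreduction. IC50 is the molar concentration halving oxygen evolution versus the untreated control.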

The test system of test [4] is Chlorella vulgaris. The test is described as follows: Antialagal activity against Chlorella vulgaris Beji assessed as reduction in chlorophyll content after 7 days at 0.83 to 100 umol/L. It counts as functional. Also noted: scale not given: the % may be the effect or the level left. The method in brief: as §1
Test [5] deals with Trichophyton mentagrophytes. The test is described as follows: Antifungal activity against Trichophyton mentagrophytes after 72 hrs. The class given is functional.
Test [6] relates to Trichophyton mentagrophytes. The test is described as follows: Antifungal activity against Trichophyton mentagrophytes after 120 hrs. It counts as functional.
The subject of test [7] is Mycobacterium tuberculosis. In words: Antimicrobial activity against Mycobacterium tuberculosis H37Rv ATCC 27294 by microplate alamar blue assay. It counts as functional.
For another test, the system named is Vero. In words: Cytotoxicity against african green monkey Vero cells after 72 hrs by MTT assay. The settings on record: Chlorocebus sabaeus. It counts as cell-based. The method in brief:
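Secondary screen in VERO cells. Viability was read with the CellTiter 96 non-radioactive cell proliferation assay.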
In general terms: Tetrazolium dyes change colour on reduction, which living cells bring about.

The nature of test [8]: Selectivity index, ratio of MIC Mycobacterium tuberculosis H37Rv ATCC 27294 to IC50 for african green monkey Vero cells. It counts as functional.

The term inhibition denotes the share of the control response that was lost under treatment. For orientation: IC50 means the concentration needed to halve the response being measured. In test [1], `Cc1ccc(NC(=O)c2cnccn2)cc1` came in with an inhibition at 6.25 µg/mL of 86%. The IC50 in the test on Chlorella vulgaris [2] came out at 70.9 µM; in test [3], 1480 µM.
In [1], `CC(C)(C)c1ncc(C(=O)Nc2cc(O)ccc2Cl)nc1Cl` came in with an inhibition at 6.25 µg/mL of 0%. Moreover, in [3], the IC50 amounted to 625 µM. In addition, the Activity in the test with Chlorella vulgaris [4] is on record as 98%.
In [1], `O=C(Nc1cc(O)ccc1Cl)c1cncc(Cl)n1` gave an inhibition at 6.25 µg/mL of 15%. In addition, the IC50 in [3] is 624 µM. In addition, the Activity in the test with Chlorella vulgaris [4] turned out to be 103%.
`O=C(Nc1ccc(F)cc1)c1cncc(Cl)n1`: the inhibition at 6.25 µg/mL in test [1] was 44%. Moreover, the 50% inhibitory concentration (IC50) with Chlorella vulgaris [2] worked out at 32.3 µM; in test [3], 384 µM.
On to `O=C(Nc1cccc(C(F)(F)F)c1)c1cncc(Cl)n1`, for which the inhibition at 6.25 µg/mL in test [1] came to 77%. Besides, the results for the concentration for half-maximal inhibition (IC50) (with Chlorella vulgaris [2]; in test [3]) were 12.1 µM and 229 µM, respectively.
`Cc1ccc(NC(=O)c2cnc(C(C)(C)C)c(Cl)n2)cc1` had an inhibition at 6.25 µg/mL in test [1] of 0%. Also, in test [3], the 50% inhibitory concentration (IC50) is 73 µM. Also, the Activity in the test on Chlorella vulgaris [4] is on record as 92.9%.
In general, MIC refers to the lowest concentration that inhibits growth of the organism. Take `CC(C)(C)c1cnc(C(=O)Nc2cccc(C(F)(F)F)c2)cn1`: the minimal inhibitory concentration (MIC) in test [5] and in test [6] was 62.5 µM (≈ 20.2 µg/mL) in each case. The compound also returned an inhibition at 6.25 µg/mL in test [1] of 23%. For the same compound, the concentration for half-maximal inhibition (IC50) in [3] was found to be 283 µM. The Activity with Chlorella vulgaris [4] is on record as 85.2%.
`Cc1ccc(NC(=O)c2cnc(C(C)(C)C)cn2)cc1`: in test [1], 6.25 µg/mL produced 61% inhibition. In addition, the half-inhibitory concentration (IC50) in test [3] worked out at 164 µM. Also, the Activity in the test on Chlorella vulgaris [4] was determined as 91.8%.
For `CC(C)(C)c1cnc(C(=O)Nc2ccc(F)cc2)cn1` the same measures were 25%, 524 µM and 94.5%.
In test [7], `O=C(Nc1cccc(C(F)(F)F)c1)c1cnccn1` registered an MIC of 6.25 µg/mL (≈ 23.4 µM). In test [1], this compound showed an inhibition at 6.25 µg/mL of 99%. In addition, the IC50 is greater than 62.5 µg/mL with Vero and 130 µM in test [3]. For the same compound, the Ratio in test [8] is listed as greater than 10. Also, in the test with Chlorella vulgaris [4], the Activity came to 91.5%.
Compound `O=C(Nc1ccccc1C(F)(F)F)c1cncc(Cl)n1` had an inhibition at 6.25 µg/mL in test [1] of 26%. For the same compound, in [3], the IC50 was 557 µM. Besides, in the test with Chlorella vulgaris [4], the Activity is 87.8%.
`CC(C)(C)c1cnc(C(=O)Nc2ccccc2C(F)(F)F)cn1` yielded an inhibition at 6.25 µg/mL in [1] of 7%. Moreover, the values for the 50% inhibitory concentration (IC50) (with Chlorella vulgaris [2]; in test [3]) were 32.9 µM and 55 µM, respectively.
`O=C(Nc1ccccc1C(F)(F)F)c1cnccn1` came in with an inhibition at 6.25 µg/mL in test [1] of 31%. For the same compound, the half-inhibitory concentration (IC50) in test [3] came out at 376 µM. For the same compound, the Activity in the test on Chlorella vulgaris [4] was 91.7%.
As for `CC(C)(C)c1ncc(C(=O)Nc2ccc(F)cc2)nc1Cl`, the inhibition at 6.25 µg/mL in test [1] was found to be 15%. Besides, in test [3], the half-maximal inhibitory concentration (IC50) came to 103 µM. Besides, the Activity in the test on Chlorella vulgaris [4] was determined as 101.6%.
Take `CC(C)(C)c1ncc(C(=O)Nc2cccc(C(F)(F)F)c2)nc1Cl`: inhibition of growth in test [7] (MIC) required 3.13 µg/mL (≈ 8.75 µM). Besides, at 6.25 µg/mL the inhibition in [1] was 95%. In addition, the IC50 in the test with Vero is greater than 10 µg/mL; in [3], 173 µM. For the same compound, the Ratio in test [8] was greater than 3.2. Moreover, the Activity with Chlorella vulgaris [4] is 90.1%.
Compound `O=C(Nc1cc(O)ccc1Cl)c1cnccn1` gave an inhibition at 6.25 µg/mL in test [1] of 0%. In addition, the IC50 in test [3] came out at 722 µM. The Activity in the test on Chlorella vulgaris [4] is 97.1%.
Turning to `NC(=O)c1cnccn1` [PYRAZINAMIDE], the MIC in [7] came out at 12.5 µg/mL (≈ 102 µM).
As for `Cc1ccc(NC(=O)c2cncc(Cl)n2)cc1`, in test [1], the inhibition at 6.25 µg/mL was 71%. For the same compound, the 50% inhibitory concentration (IC50) with Chlorella vulgaris [2] was 37.4 µM; in test [3], 1520 µM.
Regarding `CC(C)(C)c1cnc(C(=O)Nc2cc(O)ccc2Cl)cn1`, the inhibition at 6.25 µg/mL in test [1] was 0%. In the test with Chlorella vulgaris [4], the Activity came out at 122%.
Turning to `CN(C)C(=O)Nc1ccc(Cl)c(Cl)c1` [DCMU], the IC50 in the test with Chlorella vulgaris [2] worked out at 7.3 µM; in test [3], 1.9 µM.
`O=C(Nc1ccc(F)cc1)c1cnccn1` registered an inhibition at 6.25 µg/mL in [1] of 0%. Further, the IC50 in test [3] is 480 µM. The Activity in the test with Chlorella vulgaris [4] is on record as 89.9%.
The corresponding values for `CC(C)(C)c1ncc(C(=O)Nc2ccccc2C(F)(F)F)nc1Cl` are 6%, 205 µM and 94.4%.
